# Tests used:
# [1] = molecular target: T1, Sphingosine 1-phosphate receptor 1 (Homo sapiens, UniProt P21453); experiment: In vitro binding affinity towards human Sphingosine 1-phosphate receptor 1 expressed in HEK293T cells using [gamma-35S]-GTP as radioligand; format: cell-based, HEK-293T
# [2] = molecular target: T2, Sphingosine 1-phosphate receptor 2 (Homo sapiens, UniProt O95136); experiment: In vitro binding affinity towards human Sphingosine 1-phosphate receptor 2 expressed in HEK293T cells using [gamma-35S]-GTP as radioligand; Not active; format: cell-based; settings: hek-293t
# [3] = molecular target: T3, Sphingosine 1-phosphate receptor 3 (Homo sapiens, UniProt Q99500); experiment: In vitro binding affinity towards human Sphingosine 1-phosphate receptor 3 expressed in HEK293T cells using [gamma-35S]-GTP as radioligand; Not active; format: cell-based; settings: hek-293t
# [4] = molecular target: T4, Sphingosine 1-phosphate receptor 4 (Homo sapiens, UniProt O95977); experiment: In vitro binding affinity towards human Sphingosine 1-phosphate receptor 4 expressed in HEK293T cells using [gamma-35S]-GTP as radioligand; format: cell-based, HEK-293T
# T4 sequence (O95977 whole entry): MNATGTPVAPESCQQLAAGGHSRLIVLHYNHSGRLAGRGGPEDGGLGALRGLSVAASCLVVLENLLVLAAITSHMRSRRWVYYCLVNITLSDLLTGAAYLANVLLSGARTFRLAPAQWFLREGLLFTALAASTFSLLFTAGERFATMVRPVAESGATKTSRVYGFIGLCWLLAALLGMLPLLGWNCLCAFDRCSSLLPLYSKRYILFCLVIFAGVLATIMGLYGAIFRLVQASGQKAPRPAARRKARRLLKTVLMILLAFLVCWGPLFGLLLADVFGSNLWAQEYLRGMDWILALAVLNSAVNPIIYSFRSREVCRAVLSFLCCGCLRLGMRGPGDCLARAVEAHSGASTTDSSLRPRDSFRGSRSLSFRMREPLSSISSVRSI
# [5] = molecular target: Sphingosine 1-phosphate receptor 5 (Homo sapiens, UniProt Q9H228); experiment: In vitro binding affinity towards human Sphingosine 1-phosphate receptor 5 expressed in HEK293T cells using [gamma-35S]-GTP as radioligand; format: cell-based, HEK-293T
# [6] = molecular target: T3, Sphingosine 1-phosphate receptor 3; experiment: In vitro binding affinity towards human Sphingosine 1-phosphate receptor 3 expressed in HEK293T cells using [gamma-35S]-GTP as radioligand; format: cell-based, HEK-293T
# [7] = molecular target: T1, Sphingosine 1-phosphate receptor 1; experiment: In vitro binding affinity towards human Sphingosine 1-phosphate receptor 1 expressed in HEK293T cells using [gamma-35S]-GTP as radioligand. (Experiment 2); format: cell-based, HEK-293T
# Method in brief: (§1)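 Membranes were incubated with test lipid in pH 7.5 buffer (HEPES 50 mM, NaCl 100 mM, MgCl2 5 mM) containing saponin, GDP and 0.1 nM [γ-35S]GTP for 30 min at 30 °C. Bound label was separated by GF/C filtration and counted by scintillation. EC50 is the mean of three experiments.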
# [8] = molecular target: T3, Sphingosine 1-phosphate receptor 3; experiment: In vitro binding affinity towards human Sphingosine 1-phosphate receptor 3 expressed in HEK293T cells using [gamma-35S]-GTP as radioligand (Experiment 2); format: cell-based, HEK-293T; method in brief: as §1
# [9] = molecular target: T4, Sphingosine 1-phosphate receptor 4; experiment: In vitro binding affinity towards human Sphingosine 1-phosphate receptor 4 expressed in HEK293T cells using [gamma-35S]-GTP as radioligand (Experiment 2); format: cell-based, HEK-293T; method in brief: as §1
# [10] = molecular target: T2, Sphingosine 1-phosphate receptor 2; experiment: In vitro binding affinity towards human Sphingosine 1-phosphate receptor 2 expressed in HEK293T cells using [gamma-35S]-GTP as radioligand; format: cell-based, HEK-293T
# [11] = molecular target: T3, Sphingosine 1-phosphate receptor 3; experiment: In vitro binding affinity towards human S1P3 receptor expressed in HEK293T cells using [gamma-35S]-GTP as radioligand; format: cell-based, HEK-293T
# T1 sequence (P21453 whole entry): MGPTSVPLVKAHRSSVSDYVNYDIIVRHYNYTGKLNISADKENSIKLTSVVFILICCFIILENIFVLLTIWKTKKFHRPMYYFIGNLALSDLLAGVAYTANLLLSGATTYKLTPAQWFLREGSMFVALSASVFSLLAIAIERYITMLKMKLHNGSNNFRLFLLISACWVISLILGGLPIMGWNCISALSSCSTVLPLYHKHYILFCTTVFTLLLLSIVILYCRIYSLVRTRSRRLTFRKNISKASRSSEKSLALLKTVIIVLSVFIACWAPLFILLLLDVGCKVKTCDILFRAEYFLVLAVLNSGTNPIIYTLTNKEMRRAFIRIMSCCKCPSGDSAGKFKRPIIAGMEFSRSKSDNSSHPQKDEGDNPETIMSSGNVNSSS
# T3 sequence (Q99500 whole entry): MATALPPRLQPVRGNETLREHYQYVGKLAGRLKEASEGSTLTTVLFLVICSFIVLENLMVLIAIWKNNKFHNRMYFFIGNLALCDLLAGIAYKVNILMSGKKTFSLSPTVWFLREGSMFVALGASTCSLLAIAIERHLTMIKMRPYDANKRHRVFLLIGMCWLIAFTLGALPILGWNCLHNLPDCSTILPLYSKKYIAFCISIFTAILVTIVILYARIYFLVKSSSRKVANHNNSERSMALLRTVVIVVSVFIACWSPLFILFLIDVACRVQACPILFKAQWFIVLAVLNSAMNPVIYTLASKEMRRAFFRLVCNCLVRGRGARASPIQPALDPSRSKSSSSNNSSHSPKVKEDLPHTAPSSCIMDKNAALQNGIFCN
# Sphingosine 1-phosphate receptor 5, sequence (Q9H228 whole entry): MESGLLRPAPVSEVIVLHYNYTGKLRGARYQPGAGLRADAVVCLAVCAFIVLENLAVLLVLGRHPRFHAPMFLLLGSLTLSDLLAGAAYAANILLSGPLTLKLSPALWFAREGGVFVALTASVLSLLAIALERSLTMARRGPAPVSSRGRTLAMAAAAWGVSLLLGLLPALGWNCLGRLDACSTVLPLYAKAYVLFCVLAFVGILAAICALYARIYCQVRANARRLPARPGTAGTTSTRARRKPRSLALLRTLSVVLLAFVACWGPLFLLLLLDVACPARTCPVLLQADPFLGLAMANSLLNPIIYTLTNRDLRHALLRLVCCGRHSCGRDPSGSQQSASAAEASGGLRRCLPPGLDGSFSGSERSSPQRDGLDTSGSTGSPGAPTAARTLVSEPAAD
# T2 sequence (O95136 whole entry): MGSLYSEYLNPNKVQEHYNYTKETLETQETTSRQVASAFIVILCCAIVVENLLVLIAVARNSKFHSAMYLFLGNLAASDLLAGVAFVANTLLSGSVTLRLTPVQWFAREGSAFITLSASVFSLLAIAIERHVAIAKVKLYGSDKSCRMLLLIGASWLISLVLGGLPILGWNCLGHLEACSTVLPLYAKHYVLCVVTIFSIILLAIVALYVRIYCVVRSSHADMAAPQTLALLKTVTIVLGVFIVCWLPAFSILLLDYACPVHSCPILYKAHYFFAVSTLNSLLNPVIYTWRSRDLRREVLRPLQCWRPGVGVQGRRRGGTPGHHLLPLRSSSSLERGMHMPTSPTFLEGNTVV
SMILES,EC50 [1],EC50 [2],EC50 [4],EC50 [5],EC50 [6],also measured
CCCCCCc1ccc(NC(=O)[C@@H](N)COP(=O)(O)O)cc1.O=C(O)C(F)(F)F,550 nM,Not Active,1500 nM,55 nM,–,EC50 [3]: Not Active
CCCCCCc1ccc(NC(=O)[C@H](N)COP(=O)(O)O)cc1.O=C(O)C(F)(F)F,260 nM,Not Active,880 nM,43 nM,–,EC50 [3]: Not Active
CCCCCCCCCCCCc1ccc(NC(=O)[C@H](N)COP(=O)(O)O)cc1.O=C(O)C(F)(F)F,130 nM,Not Active,1400 nM,160 nM,740 nM,–
CCCCCCCCCCCCC/C=C/[C@@H](O)[C@@H](N)COP(=O)(O)O,–,–,–,–,–,EC50 [7]: 4.5 nM; EC50 [8]: 8.7 nM; EC50 [9]: 270 nM
CCCCCCCCCCCCCCCCNC(=O)[C@@H](N)COP(=O)(O)O,–,–,–,–,–,EC50 [10]: > 5000 nM
CCCCCCCCc1ccc(NC(=O)[C@@H](N)COP(=O)(O)O)cc1.O=C(O)C(F)(F)F,82 nM,Not Active,–,–,–,EC50 [11]: 1500 nM
CCCCCCCCCCCCCCNC(=O)[C@H](N)COP(=O)(O)O,–,–,–,> 5000 nM,–,–
CCCCCCCCCCc1ccc(NC(=O)[C@H](N)COP(=O)(O)O)cc1.O=C(O)C(F)(F)F,8.6 nM,Not Active,450 nM,41 nM,89 nM,–
CCCCCCCCc1ccc(NC(=O)[C@H](N)COP(=O)(O)O)cc1.O=C(O)C(F)(F)F,58 nM,Not Active,–,–,450 nM,–
CCCCCCCCCCCCCCNC(=O)[C@@H](N)COP(=O)(O)O,397 nM,–,–,1610 nM,862 nM,EC50 [10]: 2680 nM
